Sampled rows, rich in hits. Any-hit rate of the full collection: about 2%.
NR2E3 ag-1 – activates human NR2E3 receptor. Q9Y5X4. CHO-S Gal4-NCOR/VP16-NR2E3 two-hybrid, luciferase. inhibition of corepressor binding, % at 3.98 µM. actives 0.35% (n = 360,000);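 active means inhibition above the mean of all tested compounds plus 3 SD, cut at about 70% in these data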;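 further: higher means lower luciferase signal from less NR2E3 corepressor binding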
Target sequence (Q9Y5X4 whole entry, looked up, the tested form may be a part): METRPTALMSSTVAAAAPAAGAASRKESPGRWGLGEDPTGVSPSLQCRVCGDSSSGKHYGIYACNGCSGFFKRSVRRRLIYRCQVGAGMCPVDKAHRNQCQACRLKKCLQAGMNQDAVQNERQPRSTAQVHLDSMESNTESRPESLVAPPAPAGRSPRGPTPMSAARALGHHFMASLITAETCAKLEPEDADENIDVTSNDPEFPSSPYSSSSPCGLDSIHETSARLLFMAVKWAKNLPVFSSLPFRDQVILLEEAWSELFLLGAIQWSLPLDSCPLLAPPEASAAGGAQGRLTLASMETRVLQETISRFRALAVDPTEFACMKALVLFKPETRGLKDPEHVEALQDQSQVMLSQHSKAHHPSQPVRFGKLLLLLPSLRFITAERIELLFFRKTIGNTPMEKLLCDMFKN
Myeloid diff MLP – promotes myeloid progenitor differentiation; actives 1% (n = 360,000); ER-HoxA9 myeloid progenitors, lysozyme-GFP differentiation, flow cytometry; calls only at 10 µM;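 active means normalized GFP-positive differentiation at or above the plate's own cutoff, the solvent-only control mean plus 3 SD; inconclusive means no clear call, values can overlap the other calls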;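 further: cells exposed to compound for four days before flow analysis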
GAA850 FXN act – activators of GAA850 frataxin (FXN) promoter. HEK293 lucGAA850 FXN promoter luciferase reporter, 24 h; percent of 10 µM SAHA response. activation, % at 6 µM. actives 0.56% (n = 360,000);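 active means activation above the average of all compounds screened plus 3 SD, cutoff fixed separately per campaign, cut at about 7.5% in these data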
T cell HTS – modulates CD8 T cell binding to vesicles | 2C CD8+ T cell-vesicle binding, flow cytometry; hits give low values | response (vesicle binding), % at 7 µM | actives 0.068% (n = 330,000) | AID 2052;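 active means response, share of CD8 T cells binding vesicles, and their 90th percentile fluorescence all below set limits, cut at about 80% in these data, passing the limit was not always enough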;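 further: values below 100% mean blocked vesicle binding to the CD8+ T cells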
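Assay system – 2C mouse CD8+ T cells · Also added – QL9-loaded Drosophila micro-vesicles · Timing – Cell–vesicle co-incubation 1.5 h at 37 °C, staining 20 min on ice · Signal – flow cytometry of vesicle-bound cells · Measure – percent CD8+ FL2 mean versus row control · Controls – Peptide-free naked vesicles (low) and QL9 vesicles with 0.7% DMSO vehicle (high)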
NR2E3 ag-2 – activates human photoreceptor nuclear receptor NR2E3. inhibition of corepressor binding, % at 4.78 µM. GST-NR2E3/biotin-RetCOR TR-FRET, 1536-well. actives 0.12% (n = 320,000);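 active means percent inhibition above the cutoff of mean plus 3 SD of all tested compounds, set per screening campaign, cut at about 20% in these data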
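Material: NR2E3–RetCOR corepressor complex | Quantity: 1.35 nM GST-tagged NR2E3 final | Schedule: 5 h at 4 °C | Replication: Singlicate compound wells | Reagent: RetCOR corepressor, biotinylated, 7 nM | Controls: Biotin wells as high control, 0.6% DMSO wells as low control | Signal: TR-FRET, Eu(K)-anti-GST donor, streptavidin-D2 acceptor, ex 340, em 617/671 nm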
NR2E3 ag confirm – confirmation of human NR2E3 agonists | shares compounds with NR2E3 ag-1 | CHO-S mammalian two-hybrid NR2E3-NCOR, luciferase luminescence | inhibition, % at 3.98 µM | actives 51% (n = 2,300) | AID 624378;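 active means average inhibition above a cutoff equal to the mean inhibition of all tested compounds plus one SD, cut at about 70% in these data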
GAL4-VP16 luc – counter-screen for NR2E3 agonists: GAL4-VP16 reporter inhibitors; shares compounds with NR2E3 ag-1; CHO-S GAL4-VP16 luciferase reporter, luminescence; inhibition, % at 3.98 µM; actives 29% (n = 2,300);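 active means mean inhibition above a cutoff equal to the average over all tested compounds plus one standard deviation, cut at about 70% in these data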;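 further: luciferase from a UAS reporter driven by GAL4-VP16 transactivation; higher means less reporter light so more repression of VP16 activity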
Each line names hits and unclear results; the compound was inactive in the other large screens (follow-up assays come after a bar, where shown).

CCN1CCN(c2nc3c(C)cccn3c(=O)c2/C=C(\C#N)C(=O)NCCCOC)CC1	none
O=C(NCc1cccnc1)c1ccc(-c2ccc(F)c(F)c2)c2ccoc12	NR2E3 ag-1 76.3 (no result: T cell HTS, NR2E3 ag-2) | NR2E3 ag confirm 95.7 | GAL4-VP16 luc 75.9
Cc1cc(C)nc(SCC(=O)Nc2sc3c(c2C#N)CCC(C)C3)n1 (configuration not stated)	NR2E3 ag-1 71 | NR2E3 ag confirm 74 | GAL4-VP16 luc 77
CC(C)N1CCc2c(sc(NC(=O)c3ccc4ccccc4c3)c2C(N)=O)C1	Myeloid diff MLP inconclusive
COc1ccc2c(CN(Cc3ccccc3)Cc3ccccc3)cc(=O)oc2c1	none (no result: GAA850 FXN act, T cell HTS, NR2E3 ag-2)
COc1ccc(NC(=O)Nc2cnccn2)c(OC)c1	none
C[C@@H]1CN([C@H](C)CO)C(=O)CCCn2cc(nn2)CO[C@H]1CN(C)S(=O)(=O)c1cccs1	none (no result: GAA850 FXN act, T cell HTS, NR2E3 ag-2)
Cc1ccccc1C(=O)Oc1cccc(Nc2ncnc3ccccc23)c1	NR2E3 ag-1 72 | NR2E3 ag confirm inactive | GAL4-VP16 luc inactive
Cc1cccc2cc3c(nc12)SC(=NCC1CCCO1)N(Cc1ccco1)C3 (configuration not stated)	none
Cc1ccnc(SCC(=O)Nc2sc3c(c2C#N)CCC(C(C)(C)C)C3)n1 (configuration not stated)	none
CCN(CC)C(=O)[C@H]1C[C@H](CC(=O)NCc2cccc(C(F)(F)F)c2)C(=O)N2CCc3c([nH]c4cc(-c5ccco5)ccc34)[C@]12C	none (no result: T cell HTS, NR2E3 ag-2)
COc1cc(C(=O)NCC(=O)NNC(=O)CN(C)S(=O)(=O)c2ccc(Cl)cc2)cc(OC)c1OC	none (no result: NR2E3 ag-2)
CC(=O)Nc1ccc(S(=O)(=O)NCCSCc2ccccc2Cl)cc1	NR2E3 ag-1 71 | NR2E3 ag confirm 82 | GAL4-VP16 luc inactive
C=C1C(=O)O[C@@H]2[C@H]1[C@@H](OC(=O)/C(C)=C/C)C/C(C)=C\C(=O)/C=C(\C)[C@@H]2O	Myeloid diff MLP inconclusive
Cc1sc2ncnc(N3CCN(CCOc4ccc(Cl)cc4)CC3)c2c1C	NR2E3 ag-1 99, Myeloid diff MLP active | NR2E3 ag confirm 95 | GAL4-VP16 luc 86
Cn1c(C(=O)NC2CCCCC2)cc2sccc21	none
Nc1c(-c2ccc(F)cc2)nc2ncccn12	none (no result: NR2E3 ag-1, GAA850 FXN act, T cell HTS, NR2E3 ag-2)
COc1ccc(NC(=O)Nc2ccc(Cc3ccncc3)cc2)c(OC)c1	Myeloid diff MLP inconclusive | NR2E3 ag confirm inactive | GAL4-VP16 luc inactive
O=S(=O)(Nc1cccc2ncccc12)c1cccs1	NR2E3 ag-1 97, Myeloid diff MLP inconclusive | NR2E3 ag confirm inactive | GAL4-VP16 luc inactive
O=C(CSc1nnc2ccccn12)NC(=O)c1ccccc1Cl	none (no result: NR2E3 ag-2)
O=C(NNc1c([N+](=O)[O-])cc(C(F)(F)F)cc1[N+](=O)[O-])c1ccco1	none | NR2E3 ag confirm inactive | GAL4-VP16 luc inactive
Fc1ccc2[nH]c3c(NCc4ccccc4)ncnc3c2c1	NR2E3 ag-1 90.0 | NR2E3 ag confirm 97.5 | GAL4-VP16 luc 86.8
O=C(Nc1ccc(Cl)cc1)c1cc2c(cc1O)[nH]c1ccccc12	NR2E3 ag-1 101 | NR2E3 ag confirm 99 | GAL4-VP16 luc 90
CNC(=S)NN=C(C)CCCC(C)=NNC(=S)NC	none (no result: Myeloid diff MLP, T cell HTS, NR2E3 ag-2) | NR2E3 ag confirm inactive | GAL4-VP16 luc inactive
COc1cccc2[nH]c3c(N4CCc5ccccc5C4)ncnc3c12	none (no result: NR2E3 ag-1, Myeloid diff MLP, GAA850 FXN act)
CCC(=O)N(C)C[C@H]1Oc2ncc(C#Cc3ccncc3)cc2C(=O)N([C@@H](C)CO)C[C@@H]1C	none (no result: T cell HTS, NR2E3 ag-2)
C=C[C@]1(C)C=C2C(=O)[C@@]3(O)OC(=O)[C@@]4(CCCC(C)(C)[C@H]34)[C@@]2(O)CC1	NR2E3 ag-1 92, Myeloid diff MLP inconclusive (no result: GAA850 FXN act, T cell HTS, NR2E3 ag-2) | NR2E3 ag confirm 91 | GAL4-VP16 luc inactive
Nc1nc2ccc(Cl)cc2cc1C(=O)NCCc1c[nH]c2ccccc12	NR2E3 ag-1 93.1 (no result: GAA850 FXN act, T cell HTS, NR2E3 ag-2) | NR2E3 ag confirm 94.2 | GAL4-VP16 luc 83.1
Cn1nc(-c2ccccc2)c(C(O)c2ccc(Cl)cc2)c1Cl (configuration not stated)	none
Cn1c(Sc2nc3ccccc3n2C)nc2ccccc21	NR2E3 ag-1 76 | NR2E3 ag confirm inactive | GAL4-VP16 luc inactive
Cc1nc(C)c(C(=O)NNS(=O)(=O)c2ccc3ccccc3c2)s1	none | NR2E3 ag confirm 82 | GAL4-VP16 luc 76
Cc1cccc([C@@H]2[C@@H]3C(=O)N(Cc4ccccc4)C(=O)[C@@H]3[C@]3(CC(C)C)C(=O)N(c4cccc(Cl)c4)C(=O)N23)c1	none
Cc1cccc(-n2ncc3c(N(C)C4CCCCC4)ncnc32)c1	NR2E3 ag-1 73 | NR2E3 ag confirm inactive | GAL4-VP16 luc inactive
COc1ccc(-n2ncc3c(N(C)C4CCCCC4)ncnc32)cc1	NR2E3 ag-1 79 | NR2E3 ag confirm inactive | GAL4-VP16 luc inactive
Cc1cccc(C(=O)N[C@H](C(=O)Nc2ncc(C)s2)C(C)C)c1	NR2E3 ag-1 85 | NR2E3 ag confirm 98 | GAL4-VP16 luc inactive
COc1ccc(Oc2nc(-c3ccccn3)ncc2OC)cc1	NR2E3 ag-1 73 | NR2E3 ag confirm inactive | GAL4-VP16 luc inactive
OCC[C@@H]1C[C@H](O)[C@@H](O)[C@@]2(OCCc3cc(Cl)ccc32)O1	none (no result: GAA850 FXN act, T cell HTS, NR2E3 ag-2)
Cc1ccnc(NC(=O)CCNC(=O)c2ccc(Br)cc2)c1	none (no result: T cell HTS, NR2E3 ag-2)
CC(=O)Nc1ccc(Nc2cc(C)nc3c(-c4ccccc4)cnn23)cc1	none | NR2E3 ag confirm inactive | GAL4-VP16 luc inactive
COc1ccc(-n2ncc3c2CC(C)(C)CC3NC(=O)CN2CCOC2=O)cc1 (configuration not stated)	none (no result: NR2E3 ag-2)
Cc1cc(N2CCN(C/C=C/c3ccccc3)CC2)n2ncnc2n1	none | NR2E3 ag confirm inactive | GAL4-VP16 luc inactive
COc1ccc(NC(=O)[C@@H]2CC=C[C@@H]3CCN(Cc4ccc(Cl)c(Cl)c4)C(=O)[C@@H]32)cc1	none
COc1ccc(C(C(=O)NC2CCCC2)N(CC2CCCO2)C(=O)Cn2nnc(-c3ccc(C)o3)n2)cc1 (configuration not stated)	none
Cc1nc2ccccc2cc1OCc1ccc(Cl)cc1	NR2E3 ag-1 78 | NR2E3 ag confirm 92 | GAL4-VP16 luc 73
C=CCNC(=O)c1ccc(N(Cc2ccccc2)S(C)(=O)=O)cc1	none
C=CCn1c(C)cc(C(=O)Cn2nc(C(=O)O)c3ccccc3c2=O)c1C	none
Cn1cc(CNCc2ccc(OC(F)(F)F)cc2)c(-c2ccc3c(c2)OCCO3)n1	NR2E3 ag-1 76 | NR2E3 ag confirm 90 | GAL4-VP16 luc 79
COc1ccc(/C=N/N=C2\CC3CCC2(C)C3(C)C)cc1O (configuration not stated)	NR2E3 ag-1 74 | NR2E3 ag confirm inactive | GAL4-VP16 luc inactive
COc1ccc(C(C)(O)c2nc(-c3ccc(S(C)(=O)=O)cc3)cs2)cc1 (configuration not stated)	none (no result: T cell HTS, NR2E3 ag-2)
CN(Cc1cnc2nc(N)nc(N)c2n1)c1ccc(C(=O)NC(CCC(=O)O)C(=O)O)cc1 (configuration not stated)	none (no result: Myeloid diff MLP, T cell HTS, NR2E3 ag-2) | NR2E3 ag confirm inactive | GAL4-VP16 luc inactive

Screening data (PubChem)
